{"source": "paper PMC5733704", "about": "(Bioorganic & medicinal chemistry, 2017)", "key": {"AbFabI": {"molecular_target": "AbFabI (Acinetobacter baumannii, UniProt A0ABX6CD96)", "experiment": "AbFabI enzyme inhibition, NADH fluorescence IC50 assay", "type": "biochemical", "conditions": "for IC50: IC50 against AbFabI, 200 nM AbFabI, 300 μM crotonyl-CoA, 200 μM NADH; for fold higher AbFabI IC50 than compound 23: relative to compound 23"}, "A. baumannii strain 2208 [1]": {"test_system": "A. baumannii strain 2208", "experiment": "Checkerboard MIC with polymixin B nonapeptide against A. baumannii strain 2208", "type": "cell-based"}, "MDR A. baumannii": {"test_system": "MDR A. baumannii", "experiment": "Checkerboard MIC with colistin against MDR A. baumannii", "type": "cell-based"}, "S. aureus": {"test_system": "S. aureus", "experiment": "MIC against S. aureus, stated across the strains tested", "type": "cell-based", "conditions": "Staphylococcus aureus, read-out: MIC in S. aureus (across strains tested), in μM"}, "SaFabI": {"molecular_target": "T1, SaFabI (Staphylococcus aureus, UniProt Q6GI75)", "T1 sequence (Q6GI75 1-256)": "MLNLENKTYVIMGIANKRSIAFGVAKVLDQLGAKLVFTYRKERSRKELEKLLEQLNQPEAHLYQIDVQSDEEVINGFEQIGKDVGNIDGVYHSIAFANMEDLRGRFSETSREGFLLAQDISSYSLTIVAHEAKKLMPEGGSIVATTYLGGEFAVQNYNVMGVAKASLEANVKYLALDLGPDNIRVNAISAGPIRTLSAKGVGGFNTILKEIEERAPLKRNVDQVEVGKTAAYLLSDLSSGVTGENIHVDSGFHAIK", "experiment": "SaFabI enzyme inhibition, NADPH fluorescence IC50 assay", "type": "biochemical", "conditions": "for fold improvement in SaFabI IC50 compared to compound 1: relative to compound 1; for fold less potent than compound 8 (SaFabI IC50): relative to compound 8", "procedure,_shortened": "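NADPH fluorescence was read at 340/460 nm. Test compound ranged 0.4 nM–200 μM. Percent inhibition came from 10-min slopes versus DMSO control. At least two independent runs, each in duplicate. Interference was checked before substrate addition.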"}, "A. baumannii strain 2208 [2]": {"test_system": "A. baumannii strain 2208", "experiment": "Checkerboard MIC with colistin against A. baumannii strain 2208", "type": "cell-based"}, "[3]": {"test_system": "E. coli strain BW25113 ΔTolC", "experiment": "MIC, microbroth dilution, E. coli efflux pump mutant", "type": "cell-based", "conditions": "Escherichia coli, BW25113, read-out: MIC E. coli TolC- strain, in μM"}, "[4]": {"test_system": "S. aureus strain RN4220 overexpressing SaFabI", "experiment": "MIC, microbroth dilution, S. aureus RN4220 overexpressing SaFabI", "type": "cell-based", "conditions": "versus native strain RN4220; 4-fold or higher indicates on-target"}, "[5]": {"test_system": "S. aureus strain RN4220 overexpressing SaFabI", "conditions": "control; cited from earlier work"}}, "note": "Entries after “also recorded” stand apart in the source; their conditions may differ.", "data": [{"smiles": "O=C(Cc1ccccc1Cl)N1CCC(c2ccccc2)C1", "note": "(stereo not drawn) [Compound 1]", "values": [{"measurement": "IC50", "setting": "AbFabI", "value": "< 10", "unit": "µM"}, {"measurement": "Effect", "setting": "A. baumannii strain 2208 [1]", "value": "Synergy"}, {"measurement": "Effect", "setting": "MDR A. baumannii", "value": "Synergy"}, {"measurement": "MIC", "setting": "S. aureus", "value": "42 to 84", "unit": "µM"}]}, {"smiles": "O=C(Cc1ccccc1F)N1CCC(c2ccccc2)C1", "note": "(stereo not drawn) [Compound 2]", "values": [{"measurement": "fold improvement in SaFabI IC50 compared to compound 1", "setting": "SaFabI", "value": 2, "unit": "fold"}, {"measurement": "IC50", "setting": "AbFabI", "value": "< 10", "unit": "µM"}]}, {"smiles": "COc1ccccc1C1CCN(C(=O)Cc2ccccc2F)C1", "note": "(stereo not drawn) [Compound 3]", "values": [{"measurement": "fold less potent than compound 8 (SaFabI IC50)", "setting": "SaFabI", "value": 9, "unit": "fold"}]}, {"smiles": "O=C(Cc1cccc(F)c1F)N1CCC(c2ccccc2)C1", "note": "(stereo not drawn) [Compound 4]", "values": [{"measurement": "IC50", "setting": "AbFabI", "value": "< 10", "unit": "µM"}]}, {"smiles": "COc1ccccc1C1CCN(C(=O)Cc2cccc(F)c2F)C1", "note": "(stereo not drawn) [Compound 5]", "values": [{"measurement": "fold less potent than compound 8 (SaFabI IC50)", "setting": "SaFabI", "value": 6, "unit": "fold"}]}, {"smiles": "O=C(Cc1c(F)cccc1F)N1CCC(c2ccccc2)C1", "note": "(stereo not drawn) [Compound 6]", "values": [{"measurement": "fold improvement in SaFabI IC50 compared to compound 1", "setting": "SaFabI", "value": 5, "unit": "fold"}, {"measurement": "IC50", "setting": "AbFabI", "value": "< 10", "unit": "µM"}]}, {"smiles": "COc1ccccc1C1CCN(C(=O)Cc2c(F)cccc2F)C1", "note": "(stereo not drawn) [Compound 7]", "values": [{"measurement": "fold poorer SaFabI inhibitory activity compared to compound 6", "setting": "SaFabI; relative to compound 6", "value": "~3", "unit": "fold"}, {"measurement": "fold less potent than compound 8 (SaFabI IC50)", "setting": "SaFabI", "value": 11, "unit": "fold"}, {"measurement": "IC50", "setting": "AbFabI", "value": "< 10", "unit": "µM"}, {"measurement": "Effect", "setting": "A. baumannii strain 2208 [2]", "value": "excellent synergy"}]}, {"smiles": "COc1ccccc1C1CCN(C(=O)Cc2ccccc2Cl)C1", "note": "(stereo not drawn) [Compound 8]", "values": [{"measurement": "IC50", "setting": "AbFabI", "value": "< 10", "unit": "µM"}, {"measurement": "Effect", "setting": "MDR A. baumannii", "value": "Synergy"}]}, {"smiles": "COc1ccc(C2CCN(C(=O)Cc3ccccc3Cl)C2)cc1", "note": "(stereo not drawn) [Compound 9]", "values": [{"measurement": "fold less potent than compound 8 (SaFabI IC50)", "setting": "SaFabI", "value": 25, "unit": "fold"}]}, {"smiles": "O=C(Cc1ccccc1Cl)N1CCC(c2ccccn2)C1", "note": "(stereo not drawn) [Compound 10]", "values": [{"measurement": "Effect", "setting": "A. baumannii strain 2208 [2]", "value": "did not show synergistic behavior; also recorded: No synergy/Synergy"}]}, {"smiles": "O=C(Cc1ccccc1Cl)N1CCC(c2nccs2)C1", "note": "(stereo not drawn) [Compound 11]", "values": [{"measurement": "Effect", "setting": "A. baumannii strain 2208 [2]", "value": "did not show synergistic behavior; also recorded: No synergy"}]}, {"smiles": "O=C(Cc1ccccc1Cl)N1CCC(c2ccc3c(c2)OCO3)C1", "note": "(stereo not drawn) [Compound 12]", "values": [{"measurement": "IC50", "setting": "AbFabI", "value": "< 10", "unit": "µM"}, {"measurement": "fold change in AbFabI IC50 compared to compound 1", "setting": "AbFabI; relative to compound 1", "value": "2 to 3", "unit": "fold"}, {"measurement": "Effect", "setting": "MDR A. baumannii", "value": "Synergy"}]}, {"smiles": "CC(C)S(=O)(=O)c1ccc(CC(=O)N2CCC(c3ccc4c(c3)OCO4)C2)cc1", "note": "(stereo not drawn) [Compound 22]", "values": [{"measurement": "SaFabI enzyme inhibitory activity (in words)", "setting": "SaFabI", "value": "not tolerated"}, {"measurement": "AbFabI enzyme inhibitory activity (in words)", "setting": "AbFabI", "value": "loss in activity"}]}, {"smiles": "CC(=O)Nc1ccc(/C=C/C(=O)N2CCC(c3ccccc3)C2)cn1", "note": "(stereo not drawn) [Compound 23]", "values": [{"measurement": "Effect", "setting": "A. baumannii strain 2208 [2]", "value": "did not show synergistic behavior; also recorded: No synergy"}]}, {"smiles": "COc1ccccc1C1CCN(C(=O)/C=C/c2ccc(NC(C)=O)nc2)C1", "note": "(stereo not drawn) [Compound 24]", "values": [{"measurement": "IC50", "setting": "AbFabI", "value": "< 10", "unit": "µM"}, {"measurement": "MIC", "setting": "[3]", "value": 2, "unit": "µM"}, {"measurement": "Effect", "setting": "A. baumannii strain 2208 [1]", "value": "Synergy"}, {"measurement": "Effect", "setting": "MDR A. baumannii", "value": "Synergy"}]}, {"smiles": "CC(=O)Nc1ccc(/C=C/C(=O)N2CCC(c3ccc4c(c3)OCO4)C2)cn1", "note": "(stereo not drawn) [Compound 26]", "values": [{"measurement": "Effect", "setting": "A. baumannii strain 2208 [2]", "value": "did not show synergistic behavior; also recorded: No synergy"}]}, {"smiles": "CC(=O)Nc1ccc(/C=C/C(=O)N2CCC(c3nccs3)C2)cn1", "note": "(stereo not drawn) [Compound 27]", "values": [{"measurement": "fold higher AbFabI IC50 than compound 23", "setting": "AbFabI", "value": "15 to 40", "unit": "fold"}, {"measurement": "Effect", "setting": "A. baumannii strain 2208 [2]", "value": "did not show synergistic behavior; also recorded: No synergy"}]}, {"smiles": "CC(=O)Nc1ccc(/C=C/C(=O)N2CCC(c3ccccn3)C2)cn1", "note": "(stereo not drawn) [Compound 28]", "values": [{"measurement": "fold higher AbFabI IC50 than compound 23", "setting": "AbFabI", "value": "15 to 40", "unit": "fold"}, {"measurement": "Effect", "setting": "A. baumannii strain 2208 [2]", "value": "did not show synergistic behavior; also recorded: No synergy"}]}, {"smiles": "COc1ccccc1C1CCN(C(=O)/C=C/c2ccc(NC(C)=O)cc2)C1", "note": "(stereo not drawn) [Compound 29]", "values": [{"measurement": "SaFabI enzyme inhibitory activity (in words)", "setting": "SaFabI", "value": "complete loss in enzyme inhibitory activity"}, {"measurement": "AbFabI enzyme inhibitory activity (in words)", "setting": "AbFabI", "value": "complete loss in enzyme inhibitory activity"}]}, {"smiles": "O=C(N[C@H](CO)[C@H](O)c1ccc([N+](=O)[O-])cc1)C(Cl)Cl", "note": "[chloramphenicol]", "values": [{"measurement": "fold increase in MIC with S. aureus strain overexpressing SaFabI", "setting": "[4]", "value": "remained unchanged"}]}, {"smiles": "CC[C@H]1OC(=O)[C@H](C)[C@@H](O[C@H]2C[C@@](C)(OC)[C@@H](O)[C@H](C)O2)[C@H](C)[C@@H](O[C@@H]2O[C@H](C)C[C@H](N(C)C)[C@H]2O)[C@](C)(O)C[C@@H](C)C(=O)[C@H](C)[C@@H](O)[C@]1(C)O", "note": "[erythromycin]", "values": [{"measurement": "fold increase in MIC with S. aureus strain overexpressing SaFabI", "setting": "[4]", "value": "remained unchanged"}]}, {"smiles": "CN[C@@H]1[C@H](O[C@H]2[C@H](O[C@H]3[C@H](O)[C@@H](O)[C@H](N=C(N)N)[C@@H](O)[C@@H]3N=C(N)N)O[C@@H](C)[C@]2(O)C=O)O[C@@H](CO)[C@H](O)[C@H]1O", "note": "[streptomycin]", "values": [{"measurement": "fold increase in MIC with S. aureus strain overexpressing SaFabI", "setting": "[4]", "value": "remained unchanged"}]}, {"smiles": "CN(C)[C@@H]1C(O)=C(C(N)=O)C(=O)[C@@]2(O)C(O)=C3C(=O)c4c(O)cccc4[C@@](C)(O)[C@H]3C[C@@H]12", "note": "[tetracycline]", "values": [{"measurement": "fold increase in MIC with S. aureus strain overexpressing SaFabI", "setting": "[4]", "value": "remained unchanged"}]}, {"smiles": "Oc1cc(Cl)ccc1Oc1ccc(Cl)cc1Cl", "note": "[triclosan]", "values": [{"measurement": "fold increase in MIC with S. aureus strain overexpressing FabI", "setting": "[5]", "value": 8, "unit": "fold"}]}]}
